Test results published in ChEMBL document CHEMBL1126706, “Structure-activity relationship of N-[2-(dimethylamino)-6-[3-(5-methyl-4-phenyl-1H-imidazol-1-yl)propoxy] phenyl]-N'-pentylurea and analogues. Novel potent inhibitors of acyl-CoA:cholesterol O-acyltransferase with antiatherosclerotic activity” (J Med Chem, 1993).

Experiments:
[1] = biological target: T1, Acyl-CoA:cholesterol acyltransferase (Oryctolagus cuniculus, UniProt Q95214); assay: Tested for inhibition against acyl coenzyme A:cholesterol acyltransferase from rabbit aorta homogenate.; assay type: tissue-based
T1 sequence (Q95214 whole entry): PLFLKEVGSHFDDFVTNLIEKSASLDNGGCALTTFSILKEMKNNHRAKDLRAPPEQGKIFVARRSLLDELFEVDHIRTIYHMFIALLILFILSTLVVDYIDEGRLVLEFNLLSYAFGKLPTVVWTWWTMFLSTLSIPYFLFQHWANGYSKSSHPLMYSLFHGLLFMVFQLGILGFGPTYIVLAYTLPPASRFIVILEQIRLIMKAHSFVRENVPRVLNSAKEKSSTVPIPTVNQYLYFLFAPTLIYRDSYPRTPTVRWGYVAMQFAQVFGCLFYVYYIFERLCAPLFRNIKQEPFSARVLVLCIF

O-acyltransferase = O-acyltransferase (Oryctolagus cuniculus, UniProt G1SFD9); assay: Tested for inhibition against acyl coenzyme A:cholesterol acyltransferase from rabbit intestine microsomes.
Sequence of O-acyltransferase (G1SFD9 1-524): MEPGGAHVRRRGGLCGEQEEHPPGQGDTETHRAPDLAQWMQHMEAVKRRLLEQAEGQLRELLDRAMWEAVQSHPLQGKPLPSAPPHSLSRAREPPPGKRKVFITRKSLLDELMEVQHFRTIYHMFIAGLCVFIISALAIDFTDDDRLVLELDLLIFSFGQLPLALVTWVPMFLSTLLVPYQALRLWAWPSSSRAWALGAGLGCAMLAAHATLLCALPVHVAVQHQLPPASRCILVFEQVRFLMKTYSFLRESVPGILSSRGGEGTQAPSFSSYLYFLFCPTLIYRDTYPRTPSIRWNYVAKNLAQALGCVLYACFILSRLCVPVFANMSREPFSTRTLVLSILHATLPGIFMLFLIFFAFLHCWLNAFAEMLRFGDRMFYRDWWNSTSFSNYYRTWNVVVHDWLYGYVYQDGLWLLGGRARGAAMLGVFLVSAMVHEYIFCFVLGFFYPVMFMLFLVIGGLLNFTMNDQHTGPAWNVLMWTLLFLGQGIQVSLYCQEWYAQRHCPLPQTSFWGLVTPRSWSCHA
Procedure, shortened: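 Intestinal mucosa microsomes from NZW rabbit (10000g then 105000g pellet, buffered sucrose pH 7.4). Endogenous cholesterol plus 40 μM [1-14C]oleoyl-CoA in K2HPO4 buffer pH 7.4 with 2.4 mg/mL BSA; compound preincubated 3 min at 37 °C, enzyme (8 mg protein/mL) added, 2 min reaction, chloroform/methanol 2:1 stop. IC50 from triplicate tubes per concentration.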

Rattus norvegicus [2] = assay: Tested for cholesterol lowering activity in rats after a dose of 50 mg/kg once a day for 2 days; assay type: functional
Procedure, shortened: (§1)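 Male Sprague-Dawley rats, 5 weeks old, fed chow with 1% cholesterol and 0.5% cholic acid while given drug orally once daily as a suspension in 2% Sefuzol. Starved 5 h after last dose, bled from abdominal aorta under ether; serum total cholesterol measured enzymatically. Result as percent of control (n ≥ 4).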

Oryctolagus cuniculus [3] = assay: Tested for the plasma total cholesterol level in rabbit after administration of 0.2% (w/w) of drug for first 4 days; assay type: functional, organism-based
Procedure, shortened: (§2)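 Male NZW rabbits (2.5-3.0 kg) were fed chow with 0.5% cholesterol and 0.5% olive oil, 100 g/day, for 8 weeks, then randomized by plasma cholesterol. Drug was mixed into the diet for 4 weeks, either 0.2% (w/w) for 4 days then 0.1%, or 0.1% throughout. Plasma total cholesterol was measured enzymatically in EDTA ear-vein blood. Mean ± SEM; Student's t test vs control.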

Oryctolagus cuniculus [4] = organism: Oryctolagus cuniculus; assay: Tested for the atheromatous lesion development in rabbit; assay type: functional
Procedure, shortened: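 Male NZW rabbits (2.5-3.0 kg) fed 100 g/day chow with 0.5% cholesterol and 0.5% olive oil for 8 weeks, randomized by plasma cholesterol, then 4 weeks with drug mixed in diet (0.2% then 0.1% w/w, or 0.1% w/w). Thoracic aorta halved: one half formalin-fixed, Sudan IV-stained, stained area measured by image analysis; other half cholesterol content by TLC-FID. Mean ± SEM, 7-12 per group, Student's t test.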

Rattus norvegicus [5] = organism: Rattus norvegicus; assay: Tested for hypocholesterolemic activity required to decrease serum total cholesterol; assay type: functional
Procedure, shortened: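 Male Sprague-Dawley rats (5 weeks) on 1% cholesterol/0.5% cholic acid chow; drug in 2% Sefuzol given orally once daily for 5 days. Serum total cholesterol measured enzymatically after 5 h fast. ED30 (mg/kg dose lowering serum cholesterol to 30% of control) read from dose-response curve of at least 3 doses, n = 4 or 5.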

Rattus norvegicus [6] = assay: Tested for cholesterol lowering activity in rats after a dose of 10 mg/kg once a day for 5 days; assay type: functional; procedure, shortened: as §1
Rattus norvegicus [7] = assay: Tested for cholesterol lowering activity in rats after a dose of 30 mg/kg once a day for 5 days; assay type: functional; conditions: dose 10 mg/kg; in the assay text read “10 mg/kg” for “30 mg/kg”; procedure, shortened: as §1
Oryctolagus cuniculus [8] = assay: Tested for the plasma total cholesterol level in rabbit after administration of 0.1% (w/w) of drug for first 4 days; assay type: functional, organism-based; procedure, shortened: as §2

Structure (SMILES)	IC50 [1]	IC50 (O-acyltransferase)	Cholesterol reduction (Rattus norvegicus [6])	also measured
CCCCCNC(=O)Nc1c(OCCCn2cnc(-c3ccc(OC)cc3)c2)c(Br)cc(Br)c1N(C)C	1300 nM	2400 nM		
CCCCCNC(=O)Nc1cccc(OCCCn2cnc(-c3ccccc3)c2C)c1N(C)C	3200 nM	5800 nM		
CCCCCNC(=O)Nc1c(NCCCn2cnc(-c3ccccc3)c2C)cccc1N(C)C	2200 nM	470 nM		
CCCCCNC(=O)Nc1c(OCCCn2cnc(-c3ccccc3)c2C)ncnc1N(C)C	11000 nM	5500 nM		
CN(C)c1cccc(OCCCn2cnc(-c3ccccc3)c2)c1NC(=O)NC1CCCC1	3530 nM	240 nM		Cholesterol reduction (Rattus norvegicus [2]): -24%
CCCCCNC(=O)N(C)c1c(OCCCn2cnc(-c3ccccc3)c2)cccc1N(C)C	400 nM	930 nM		
CCCCCCNC(=O)Nc1c(OCCCn2cnc(-c3ccccc3)c2)cccc1N(C)C	50 nM	60 nM		Plasma total cholesterol (Oryctolagus cuniculus [3]): 924 mg/dL; Surface involvement (Oryctolagus cuniculus [4]): 30.6%; ED30 (Rattus norvegicus [5]): 1.3 mg/kg; Cholesterol reduction (Rattus norvegicus [2]): -57%
CCCCCNC(=O)Nc1c(OCCCn2cnc(-c3ccccc3)c2)cccc1N(C)C	160 nM	31 nM		Plasma total cholesterol (Oryctolagus cuniculus [3]): 830 mg/dL; Surface involvement (Oryctolagus cuniculus [4]): 22.8%; ED30 (Rattus norvegicus [5]): 14 mg/kg; Cholesterol reduction (Rattus norvegicus [2]): -51%
CCCCCNC(=O)Nc1c(OCCCn2cnc(C)c2-c2ccccc2)cccc1N(C)C	210 nM	85 nM	-46%	
CCCCCNC(=O)Nc1c(OCCCn2cnc(-c3cccc4ccccc34)c2)cccc1N(C)C	1550 nM	65 nM	-30%	
CCCCCCNc1c(OCCCn2cnc(-c3ccccc3)c2)cccc1N(C)C	3300 nM	11000 nM		
CCCCCN(C)C(=O)Nc1c(OCCCn2cnc(-c3ccccc3)c2)cccc1N(C)C	280 nM	550 nM		
CCCCCNC(=O)Nc1c(OCCCn2cnc3ccccc32)cccc1N(C)C	620 nM	180 nM	-12%	
CCCCCNC(=O)Nc1ccc(OCCCn2cnc(-c3ccccc3)c2C)cc1N(C)C	1500 nM	2400 nM		
CCCCCNC(=O)Nc1c(OCCCNCCc2ccccc2)cccc1N(C)C	3440 nM	960 nM	-18%	
CCCCCC(=O)Nc1c(OCCCn2cnc(-c3ccccc3)c2)cccc1N(C)C	100 nM	200 nM		Cholesterol reduction (Rattus norvegicus [2]): 3%
CCCCCNC(=O)Nc1c(OCCn2cnc(-c3ccccc3)c2)cccc1N(C)C	1400 nM	170 nM		
CCNC(=O)Nc1c(OCCCn2cnc(-c3ccccc3)c2)cccc1N(C)C	> 10000 nM	870 nM		Cholesterol reduction (Rattus norvegicus [2]): 2%
CCCCCNC(=O)Nc1c(OCCCn2cnc(-c3ccc(CCCC)cc3)c2)cccc1N(C)C	430 nM	54 nM	-46%	

Structure (SMILES)	IC50 [1]	IC50 (O-acyltransferase)	Cholesterol reduction (Rattus norvegicus [6])	also measured
CCCCCNC(=O)Nc1cc(OCCCn2cnc(-c3ccccc3)c2C)ccc1N(C)C	410 nM	410 nM		
CCCCCNC(=O)Nc1c(OCCCn2ccnc2-c2ccccc2)cccc1N(C)C	480 nM	380 nM		Cholesterol reduction (Rattus norvegicus [7]): -12%
CCCCCNC(=O)Nc1c(OCCCn2ncc(-c3ccccc3)n2)cccc1N(C)C	180 nM	32 nM	-32%	
CCCCCNC(=O)Nc1c(SCCCn2cnc(-c3ccccc3)c2C)cccc1N(C)C	58 nM	56 nM		
CCCCCNC(=O)Nc1c(CCCCn2cnc(-c3ccccc3)c2C)cccc1N(C)C	140 nM	170 nM	-37%	
CCCCCNC(=O)Nc1c(OCCCn2nc3ccccc3n2)cccc1N(C)C	290 nM	770 nM	-3.4%	
CCCCNC(=O)Nc1c(OCCCn2cnc(-c3ccccc3)c2)cccc1N(C)C	810 nM	140 nM		Plasma total cholesterol (Oryctolagus cuniculus [3]): 1190 mg/dL; Surface involvement (Oryctolagus cuniculus [4]): 23.5%; ED30 (Rattus norvegicus [5]): 75 mg/kg; Cholesterol reduction (Rattus norvegicus [2]): -37%
CCCCCNC(=O)Nc1c(OCCCn2cnc(-c3ccc(OC)cc3)c2)cccc1N(C)C	1330 nM	59 nM	-36%	
CCCCCNC(=O)Nc1c(OCCCN2CCC(c3ccccc3)CC2)cccc1N(C)C	470 nM	340 nM	-27%	
CCCCCNC(=O)Nc1c(OCCCN2CCN(c3ccccc3)CC2)cccc1N(C)C	180 nM		-44%	
CN(C)c1cccc(OCCCn2cnc(-c3ccccc3)c2)c1NC(=O)NC1CCCCC1	1070 nM	73 nM		Cholesterol reduction (Rattus norvegicus [2]): -42%
CCCCCNC(=O)Nc1c(OCCCCn2cnc(-c3ccccc3)c2)cccc1N(C)C	780 nM	160 nM		
CN(C)c1cccc(OCCCn2cnc(-c3ccccc3)c2)c1NC(=O)NC(C)(C)C	990 nM	130 nM		Cholesterol reduction (Rattus norvegicus [2]): -12%
CCCCCNC(=O)Nc1c(N(C)C)ccc(C)c1OCCCn1cnc(-c2ccccc2)c1	250 nM	410 nM		
CCCNC(=O)Nc1c(OCCCn2cnc(-c3ccccc3)c2)cccc1N(C)C	7230 nM	660 nM		
CCCCCNC(=O)Nc1c(OCCCn2cnc(-c3ccccc3)c2C)cccc1N(C)C	110 nM		-49%	Plasma total cholesterol (Oryctolagus cuniculus [8]): 800 mg/dL; Surface involvement (Oryctolagus cuniculus [4]): 21%; ED30 (Rattus norvegicus [5]): 4.5 mg/kg
CCCCCNC(=O)Nc1c(OCCCn2cc(-c3ccc(OC)cc3)nc2C)cccc1N(C)C	730 nM	160 nM	-15%	
CCCCCNC(=O)Nc1c(OCCCn2nnc(-c3ccccc3)n2)cccc1N(C)C	230 nM	23 nM	-48%	
